Laboratory results reported in the RNAGym collection of RNA variant scans (doi:10.1002/anie.201605470).

B1: Osa-1-4 twister ribozyme (parent)
chain: CCGCCUAACACUGCCAAUGCCGGUCCCAAGCCCGGAUAAAAGUGGAGGGGGCGG

Variants of: B1
Assay: self-cleavage, relative activity (ratio to wild type); higher = more cleavage; co-transcriptional
Outline: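 A DNA template was synthesised for a 54-nucleotide twister ribozyme from Oryza sativa, with 97 % wild-type base and 1 % of each other base at each of the 48 positions downstream of the cleavage site. The ribozyme cleaved itself co-transcriptionally during 2 h of in vitro transcription at 37 °C. Reverse transcription with a template-switching oligonucleotide, PCR amplification and deep sequencing followed, and cleavage status came from reads with or without upstream sequence. Relative activity is the fraction cleaved normalised to wild type.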

Variant	self-cleavage
CCGCCUAACACUGCCAAUACCGGUCCCAAGCCCGGAUAAAGGUGGAGGGGGCGG [A41G G19A]	0.17
CCGCCUAACACUGCCAAUCCCGGUCCCAAGCCCGGAUAAAGGUGGAGGGGGCGG [A41G G19C]	0.08
CCGCCUAACACUGCCAAUUCCGGUCCCAAGCCCGGAUAAAGGUGGAGGGGGCGG [A41G G19U]	0.09
CCGCCUAACACUGCCAAUGCCGGCCCCAAGCCCGGAUAAAGGUGGAGGGGGCGG [A41G U24C]	0.07
CCGCCUAACACUGCCAAUGCCGGACCCAAGCCCGGAUAAAGGUGGAGGGGGCGG [A41G U24A]	0.07
CCGCCUAACACUGCCAAUGCCGGGCCCAAGCCCGGAUAAAGGUGGAGGGGGCGG [A41G U24G]	0.04
CCGCCUAACACUGCCAAUGCCGGUCCCAAGUCCGGAUAAAGGUGGAGGGGGCGG [A41G C31U]	0.17
CCGCCUAACACUGCCAAUGCCGGUCCCAAGGCCGGAUAAAGGUGGAGGGGGCGG [A41G C31G]	0.11
CCGCCUAACACUGCCAAUGCCGGUCCCAAGACCGGAUAAAGGUGGAGGGGGCGG [A41G C31A]	0.04
CCGCCUAACACUGCCAAUGCCGGUCCCAAGCCCGGAUAAAGGUGGAGGGGGCAG [A41G G53A]	0.61
CCGCCUAACACUGCCAAUGCCGGUCCCAAGCCCGGAUAAAGGUGGAGGGGGCCG [A41G G53C]	0.08
CCGCCUAACACUGCCAAUGCCGGUCCCAAGCCCGGAUAAAGGUGGAGGGGGCUG [A41G G53U]	0.25
CCGCCUGACACUGCCAAUGCCGGUCCCAAGCCCGGAUAAAUGUGGAGGGGGCGG [A41U A7G]	0.31
CCGCCUUACACUGCCAAUGCCGGUCCCAAGCCCGGAUAAAUGUGGAGGGGGCGG [A41U A7U]	0.11
CCGCCUCACACUGCCAAUGCCGGUCCCAAGCCCGGAUAAAUGUGGAGGGGGCGG [A41U A7C]	0.03
CCGCCUAACACUGCCAAUGCCGGUCCCAAGCCUGGAUAAAGGUGGAGGGGGCGG [A41G C33U]	0.12
CCGCCUAACACUGCCAAUGCCGGUCCCAAGCCGGGAUAAAGGUGGAGGGGGCGG [A41G C33G]	0.1
CCGCCUAACACUGCCAAUGCCGGUCCCAAGCCAGGAUAAAGGUGGAGGGGGCGG [A41G C33A]	0.07
CCGCCUAACACUGCCAAUGCCGGUCCCAAGCCCGGAUAAAGGUGGAGGGAGCGG [A41G G50A]	0.34
CCGCCUAACACUGCCAAUGCCGGUCCCAAGCCCGGAUAAAGGUGGAGGGCGCGG [A41G G50C]	0.77
CCGCCUAACACUGCCAAUGCCGGUCCCAAGCCCGGAUAAAGGUGGAGGGUGCGG [A41G G50U]	0.91
CCGCCUAACACUACCAAUGCCGGUCCCAAGCCCGGAUAAAGGUGGAGGGGGCGG [A41G G13A]	0.06
CCGCCUAACACUUCCAAUGCCGGUCCCAAGCCCGGAUAAAGGUGGAGGGGGCGG [A41G G13U]	0.04
CCGCCUAACACUCCCAAUGCCGGUCCCAAGCCCGGAUAAAGGUGGAGGGGGCGG [A41G G13C]	0.03
CCGCCUAACACCGCCAAUGCCGGUCCCAAGCCCGGAUAAAGGUGGAGGGGGCGG [A41G U12C]	0.78

Variant	self-cleavage
CCGCCUAACACAGCCAAUGCCGGUCCCAAGCCCGGAUAAAGGUGGAGGGGGCGG [A41G U12A]	0.87
CCGCCUAACACGGCCAAUGCCGGUCCCAAGCCCGGAUAAAGGUGGAGGGGGCGG [A41G U12G]	0.21
CCGCCUAACACUGCCAAUGCCGGUCCCAAGCCCGGAUAAAUGUGGUGGGGGCGG [A41U A46U]	0.09
CCGCCUAACACUGCCAAUGCCGGUCCCAAGCCCGGAUAAAUGUGGCGGGGGCGG [A41U A46C]	0.06
CCGCCUAACACUGCCAAUGCCGGUCCCAAGCCCGGAUAAAUGUGGGGGGGGCGG [A41U A46G]	0.07
CCGCCUAACACUGCCAAUGCCGGUCCCAAGCCCGGAUAAAGGUGGAGCGGGCGG [A41G G48C]	0.08
CCGCCUAACACUGCCAAUGCCGGUCCCAAGCCCGGAUAAAGGUGGAGAGGGCGG [A41G G48A]	0.08
CCGCCUAACACUGCCAAUGCCGGUCCCAAGCCCGGAUAAAGGUGGAGUGGGCGG [A41G G48U]	0.05
CCGCCUAACACUGCCAAUGCCGGUCACAAGCCCGGAUAAAGGUGGAGGGGGCGG [A41G C26A]	0.05
CCGCCUAACACUGCCAAUGCCGGUCUCAAGCCCGGAUAAAGGUGGAGGGGGCGG [A41G C26U]	0.17
CCGCCUAACACUGCCAAUGCCGGUCGCAAGCCCGGAUAAAGGUGGAGGGGGCGG [A41G C26G]	0.09
CCGCCUAACACUGCCAAUGCCGGUCCCAAGCCCGGAUAAAGGUGGAGGGGGGGG [A41G C52G]	0.84
CCGCCUAACACUGCCAAUGCCGGUCCCAAGCCCGGAUAAAGGUGGAGGGGGAGG [A41G C52A]	0.84
CCGCCUAACACUGCCAAUGCCGGUCCCAAGCCCGGAUAAAGGUGGAGGGGGUGG [A41G C52U]	0.88
CCGCCUAACACUGCCAAUGCCGGUCCCAAGCCCGGAUAAAGGAGGAGGGGGCGG [A41G U43A]	0.21
CCGCCUAACACUGCCAAUGCCGGUCCCAAGCCCGGAUAAAGGGGGAGGGGGCGG [A41G U43G]	0.16
CCGCCUAACACUGCCAAUGCCGGUCCCAAGCCCGGAUAAAGGCGGAGGGGGCGG [A41G U43C]	0.13
CCGCCUAACACUGCCAAUGCCGAUCCCAAGCCCGGAUAAAGGUGGAGGGGGCGG [A41G G23A]	0.12
CCGCCUAACACUGCCAAUGCCGCUCCCAAGCCCGGAUAAAGGUGGAGGGGGCGG [A41G G23C]	0.07
CCGCCUAACACUGCCAAUGCCGUUCCCAAGCCCGGAUAAAGGUGGAGGGGGCGG [A41G G23U]	0.06
CCGCCUACCACUGCCAAUGCCGGUCCCAAGCCCGGAUAAAUGUGGAGGGGGCGG [A41U A8C]	0.07
CCGCCUAUCACUGCCAAUGCCGGUCCCAAGCCCGGAUAAAUGUGGAGGGGGCGG [A41U A8U]	0.25
CCGCCUAGCACUGCCAAUGCCGGUCCCAAGCCCGGAUAAAUGUGGAGGGGGCGG [A41U A8G]	0.41
CCGCCUAACACUGCCAAUGCCGGUCCCAAUCCCGGAUAAAGGUGGAGGGGGCGG [A41G G30U]	0.05
CCGCCUAACACUGCCAAUGCCGGUCCCAAACCCGGAUAAAGGUGGAGGGGGCGG [A41G G30A]	0.05

Variant	self-cleavage
CCGCCUAACACUGCCAAUGCCGGUCCCAACCCCGGAUAAAGGUGGAGGGGGCGG [A41G G30C]	0.05
CCGCCUAACACUGCCAAUGCCGGUCCCAAGCCCGGAUAAAGGUCGAGGGGGCGG [A41G G44C]	0.39
CCGCCUAACACUGCCAAUGCCGGUCCCAAGCCCGGAUAAAGGUUGAGGGGGCGG [A41G G44U]	0.31
CCGCCUAACACUGCCAAUGCCGGUCCCAAGCCCGGAUAAAGGUAGAGGGGGCGG [A41G G44A]	0.14
CCGCCUAACACUGCCAAUGCCGGUCCCAAGCCCGGACAAAGGUGGAGGGGGCGG [A41G U37C]	0.59
CCGCCUAACACUGCCAAUGCCGGUCCCAAGCCCGGAGAAAGGUGGAGGGGGCGG [A41G U37G]	0.87
CCGCCUAACACUGCCAAUGCCGGUCCCAAGCCCGGAAAAAGGUGGAGGGGGCGG [A41G U37A]	0.86
CCGCCUAACACUGCCAAUGCCGGUCCCAAGCCCGGAUAAAGAUGGAGGGGGCGG [A41G G42A]	0.72
CCGCCUAACACUGCCAAUGCCGGUCCCAAGCCCGGAUAAAGCUGGAGGGGGCGG [A41G G42C]	0.37
CCGCCUAACACUGCCAAUGCCGGUCCCAAGCCCGGAUAAAGUUGGAGGGGGCGG [A41G G42U]	0.44
CCGCCUAACACUGCCAAGGCCGGUCCCAAGCCCGGAUAAAGGUGGAGGGGGCGG [A41G U18G]	0.83
CCGCCUAACACUGCCAACGCCGGUCCCAAGCCCGGAUAAAGGUGGAGGGGGCGG [A41G U18C]	0.74
CCGCCUAACACUGCCAAAGCCGGUCCCAAGCCCGGAUAAAGGUGGAGGGGGCGG [A41G U18A]	0.77
CCGCCUAACACUGCCAAUGCCGGUCCCAAGCCCGGAUAAAGGUGGAGGGGACGG [A41G G51A]	0.41
CCGCCUAACACUGCCAAUGCCGGUCCCAAGCCCGGAUAAAGGUGGAGGGGUCGG [A41G G51U]	0.12
CCGCCUAACACUGCCAAUGCCGGUCCCAAGCCCGGAUAAAGGUGGAGGGGCCGG [A41G G51C]	0.09
CCGCCUAACACUGCCAAUGCCGGUCCCAAGCCCGGAUAAAGGUGGAGGGGGCGA [A41G G54A]	0.81
CCGCCUAACACUGCCAAUGCCGGUCCCAAGCCCGGAUAAAGGUGGAGGGGGCGU [A41G G54U]	0.82
CCGCCUAACACUGCCAAUGCCGGUCCCAAGCCCGGAUAAAGGUGGAGGGGGCGC [A41G G54C]	0.8
CCGCCUAACACUGCCAAUGCCGGUCCCAAGCCCGGAUAAAUGUGGAGGGGGCGG [A41U]	1.02
CCGCCUAACACUGCCAAUGCCUGUCCCAAGCCCGGAUAAAGGUGGAGGGGGCGG [A41G G22U]	0.27
CCGCCUAACACUGCCAAUGCCCGUCCCAAGCCCGGAUAAAGGUGGAGGGGGCGG [A41G G22C]	0.05
CCGCCUAACACUGCCAAUGCCAGUCCCAAGCCCGGAUAAAGGUGGAGGGGGCGG [A41G G22A]	0.48
CCGCCUAACACUGCCAAUGCCGGUCCCAAGCCCCGAUAAAGGUGGAGGGGGCGG [A41G G34C]	0.16
CCGCCUAACACUGCCAAUGCCGGUCCCAAGCCCUGAUAAAGGUGGAGGGGGCGG [A41G G34U]	0.18

Variant	self-cleavage
CCGCCUAACACUGCCAAUGCCGGUCCCAAGCCCAGAUAAAGGUGGAGGGGGCGG [A41G G34A]	0.41
CCGCCUAACACUGCCAAUGCCGGUGCCAAGCCCGGAUAAAGGUGGAGGGGGCGG [A41G C25G]	0.06
CCGCCUAACACUGCCAAUGCCGGUUCCAAGCCCGGAUAAAGGUGGAGGGGGCGG [A41G C25U]	0.16
CCGCCUAACACUGCCAAUGCCGGUACCAAGCCCGGAUAAAGGUGGAGGGGGCGG [A41G C25A]	0.07
CCGCCUAACACUGCCAAUGCCGGUCCCAAGCCCGGAUAAAGGUGGAGGAGGCGG [A41G G49A]	0.08
CCGCCUAACACUGCCAAUGCCGGUCCCAAGCCCGGAUAAAGGUGGAGGUGGCGG [A41G G49U]	0.07
CCGCCUAACACUGCCAAUGCCGGUCCCAAGCCCGGAUAAAGGUGGAGGCGGCGG [A41G G49C]	0.06
CCGCCUAACACUGCCAAUGCCGGUCCCAAGCCCGGAUAAAGGUGGACGGGGCGG [A41G G47C]	0.07
CCGCCUAACACUGCCAAUGCCGGUCCCAAGCCCGGAUAAAGGUGGAAGGGGCGG [A41G G47A]	0.1
CCGCCUAACACUGCCAAUGCCGGUCCCAAGCCCGGAUAAAGGUGGAUGGGGCGG [A41G G47U]	0.08
CCGCCUAACACUGCCAAUGCCGGUCCCAAGCUCGGAUAAAGGUGGAGGGGGCGG [A41G C32U]	0.08
CCGCCUAACACUGCCAAUGCCGGUCCCAAGCACGGAUAAAGGUGGAGGGGGCGG [A41G C32A]	0.06
CCGCCUAACACUGCCAAUGCCGGUCCCAAGCGCGGAUAAAGGUGGAGGGGGCGG [A41G C32G]	0.13
CCGCCUAACACUGCCAAUGCCGGUCCCAAGCCCGUAUAAAGGUGGAGGGGGCGG [A41G G35U]	0.51
CCGCCUAACACUGCCAAUGCCGGUCCCAAGCCCGCAUAAAGGUGGAGGGGGCGG [A41G G35C]	0.15
CCGCCUAACACUGCCAAUGCCGGUCCCAAGCCCGAAUAAAGGUGGAGGGGGCGG [A41G G35A]	0.57
CCGCCUAACACUGCCAAUGCCGGUCCCAAGCCCGGAUAAAGGUGCAGGGGGCGG [A41G G45C]	0.05
CCGCCUAACACUGCCAAUGCCGGUCCCAAGCCCGGAUAAAGGUGAAGGGGGCGG [A41G G45A]	0.09
CCGCCUAACACUGCCAAUGCCGGUCCCAAGCCCGGAUAAAGGUGUAGGGGGCGG [A41G G45U]	0.09
CCGCCUAACACUGCCAAUGCCGGUCCAAAGCCCGGAUAAAGGUGGAGGGGGCGG [A41G C27A]	0.09
CCGCCUAACACUGCCAAUGCCGGUCCUAAGCCCGGAUAAAGGUGGAGGGGGCGG [A41G C27U]	0.09
CCGCCUAACACUGCCAAUGCCGGUCCGAAGCCCGGAUAAAGGUGGAGGGGGCGG [A41G C27G]	0.04
